Shown are actives, neighbours in structure and some others; about 1.7% of the full set was active somewhere.
LMPTP block – LMPTP (human) inhibition. inhibition, % at 20 µM. P24666. 0.22% of 360,000 active. recombinant LMPTP-A, OMFP fluorogenic substrate, fluorescence intensity. AID 651560;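 active = compounds that cut the enzyme signal by at least half of the control window in the single-dose screen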;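 note: plate controls were DMSO wells with enzyme plus substrate for no effect and substrate without enzyme for full effect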
Target sequence (P24666 whole entry, looked up): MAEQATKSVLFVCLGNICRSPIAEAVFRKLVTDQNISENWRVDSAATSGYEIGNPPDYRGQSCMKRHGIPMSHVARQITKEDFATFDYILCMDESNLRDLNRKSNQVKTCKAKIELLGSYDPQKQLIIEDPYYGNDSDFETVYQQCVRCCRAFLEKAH
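Test system: LMPTP-A phosphatase enzyme. Amount: LMPTP-A at 0.625 nM final in the reaction. Reagent: OMFP substrate, 400 µM final. Times: 50 min at room temperature. Signal: endpoint fluorescence intensity from OMFP dephosphorylation. Read-out basis: % inhibition. Benchmarks: no-enzyme and uninhibited controls.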
Scp1 inh – inhibitors of human Scp-1 phosphatase; Recombinant Scp1, phosphopeptide, malachite green phosphate absorbance; AID 493091; 0.88% of 340,000 active; inhibition, % at 20 µM;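 active = inhibition above about 50% at 20 µM, limit read from the data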;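 note: plate controls were DMSO wells with enzyme for no effect and wells lacking enzyme for full effect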
Target sequence (Q9GZU7 76-261 limits assumed): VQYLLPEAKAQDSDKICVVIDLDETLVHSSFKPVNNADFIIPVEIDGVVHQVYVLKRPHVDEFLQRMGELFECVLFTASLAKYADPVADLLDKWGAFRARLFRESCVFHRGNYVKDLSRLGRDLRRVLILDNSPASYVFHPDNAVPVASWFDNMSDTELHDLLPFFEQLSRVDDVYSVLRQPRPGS
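Material: truncated SCP-1 phosphatase (76-261aa) / Buffer or medium: 50 mM Tris acetate pH 5.5, 0.005% Tween-20, 10 mM MgCl2 / Compound dosing: one concentration, 20 µM, with 1.0% DMSO / Incubation: 45 min room-temperature reaction, 5 min colour, 30 min stabiliser / Detection: colorimetric free-phosphate detection, absorbance 630 nm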
STEP block – inhibitors of human striatal-enriched phosphatase STEP; P54829; recombinant STEP, OMFP fluorogenic substrate, fluorescence; inhibition, % at 20 µM; 0.25% of 360,000 active; AID 588621;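 active = inhibition at 20 µM, scaled per plate between control wells, above about 37%, limit read from the data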;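 note: 0% = DMSO with enzyme and substrate and 100% = substrate only without enzyme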
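Measure: Control-normalized % inhibition with plate pattern correction | Test system: STEP phosphatase, cell-free reaction | Medium: pH 6.0 Bis-Tris with DTT and Tween 20 | Technique: Fluorescence, 480/540 nm | Times: Reaction 20 min, ambient temperature | Doses: Single compound dose of 20 µM, 1% DMSO final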
SUMO1-SIM PPI – modulators of human SUMO1-mediated protein-protein interactions | P63165 | SUMO1 binding to a labelled peptide, TR-FRET, 1 h | inhibition, % at 20 µM | 0.33% of 360,000 active | AID 602429; in the data active = inhibition above about 37%
Target sequence (P63165 whole entry, looked up): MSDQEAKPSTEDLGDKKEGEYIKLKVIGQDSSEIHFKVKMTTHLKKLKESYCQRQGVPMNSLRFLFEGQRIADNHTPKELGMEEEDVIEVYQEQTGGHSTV
DNMT1 inh – inhibitors of human DNMT1 | P26358 | DNMT1 molecular beacon, Hinp1I cleavage, fluorescence | inhibition (reported as % activation of signal), % at 10 µM | 0.83% of 360,000 active | AID 588458; in the data active = inhibition above about 50%
Scp1 confirm – confirmation of human Scp-1 phosphatase inhibitors; shares compounds with Scp1 inh; recombinant SCP-1 catalytic domain, phosphate release, malachite green absorbance; inhibition, % at 20 µM; 61% of 2,500 active; AID 540281;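 note: plate controls were DMSO with enzyme for no effect and buffer wells lacking enzyme for full effect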
MG interference – interferes with malachite green readout, flagging false Scp-1 hits; Colorimetric interference counterscreen, malachite green absorbance 630 nm; AID 540313; 2,500 tested, under 10 active; shares compounds with Scp1 inh; apparent inhibition (interference), % at 20 µM;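 note: compounds added after enzyme reaction finished so only phosphate colour detection is probed; plate controls were DMSO wells with completed Scp-1 reaction for no effect and substrate wells lacking enzyme for full effect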
Scp-1 Tm shift – Scp-1 (human) binding by thermal shift | 25% of 1,500 active | shares compounds with Scp1 inh | thermal shift relative to vanadate control, % at 40 µM | Recombinant SCP1, Sypro Orange thermal shift Tm;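 active = substances whose mean melting-temperature shift, as a percentage of the reference inhibitor's shift, reaches about 5.3%, limit read from the data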;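 note: 0% = Tm of DMSO wells and 100% = Tm with sodium orthovanadate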
Beacon interf DR – shows spectral interference in the DNMT1 beacon assay. shares compounds with DNMT1 inh. molecular beacon fluorescence, spectral interference counter-screen. IC50, µM. 200 tested, under 10 active; call rule not given here
DNMT1 confirm – DNMT1 inhibition confirmation, single concentration; DNMT1 molecular beacon HinP1I cleavage, fluorescence; 8% of 2,300 active; inhibition, % at 10 µM; shares compounds with DNMT1 inh; AID 602385;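 active = average inhibition of at least 30% in the single-concentration confirmation test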
DNMT1 interf – counter-screen for DNMT1 inhibitors: spectral interference. shares compounds with DNMT1 inh. DNMT1 molecular beacon spectral interference counterscreen, fluorescence 485/520. activation (fluorescence interference), % at 10 µM. AID 602387. 1% of 2,300 active;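 active = activation of at least 30% at 10 µM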;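 note: DNMT1 catalytic domain with a HinP1I cleavage step and a FAM/dabcyl DNA beacon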
* = called active by the depositor; nt = no result shown.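 Rule for the calls, unless noted: active = inhibition of at least 30% at 20 µM; inactive = the rest.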

SMILES	LMPTP block	Scp1 inh	STEP block	SUMO1-SIM PPI	DNMT1 inh	Scp1 confirm	MG interference	Scp-1 Tm shift	others
COc1ccc(C=C2C(=O)NC(=S)NC2=O)cc1OC	-2	10	0	-3	0	nt	nt	nt
COC(=O)C1=C(c2ccc(OC)c(OC)c2)C[C@@H]2CC[C@H]1N2C(=O)NC1CC1	0	-4	-1	-1	4	nt	nt	nt
COc1ccc(-n2nnnc2C(CCSC)N2CCC(n3c(=O)[nH]c4ccccc43)CC2)cc1 (stereo unspecified)	4	nt	2	0	-10	nt	nt	nt
COc1ccc(C(=O)OCC2CN2c2cccc([N+](=O)[O-])c2)cc1 (stereo unspecified)	0	nt	nt	-14	nt	nt	nt	nt
CCC(c1nnnn1Cc1ccccc1)N1CCC2(CC1)C(=O)NCN2c1ccccc1 (stereo unspecified)	4	nt	6	3	3	nt	nt	nt
CCCCOCCCn1c(N)c(C(=O)OCCOC)c2nc3ccccc3nc21	3	4	1	40*	52*	nt	nt	nt	DNMT1 confirm=1;DNMT1 interf=0
COc1ccc(NC(=S)N2Cc3ccccc3-n3nncc3C2)c(OC)c1	-3	nt	1	-2	1	nt	nt	nt
O=C(O)CCn1cc(C=C2C(=O)NC(=S)NC2=O)c(-c2ccccc2)n1	-3	21	5	7	3	nt	nt	nt
C[N+]1(CC2COC(c3ccco3)O2)CCCCC1 (stereo unspecified)	0	109*	-1	-1	0	84*	-17	-16
O=C(O)CCn1cc(C=C2C(=O)NC(=S)NC2=O)c(-c2cc3ccccc3oc2=O)n1	0	87*	2	10	53*	69*	-9	-9
Cc1ccc(/C=C2/C(=O)NC(=O)N(CCc3ccc(F)cc3)C2=O)o1	0	-10	-1	9	4	nt	nt	nt
COC(=O)C1=C(c2ccc(OCc3ccccc3)c(F)c2)C[C@@H]2CC[C@H]1N2C	0	nt	1	-3	-2	nt	nt	nt
Cc1cc(/C=C2\C(=O)NC(=O)N(c3ccc(Br)cc3)C2=O)c(C)n1-c1cc(C(=O)O)cc(C(=O)O)c1	5	60*	6	28	83*	42*	-16	-1	DNMT1 confirm=3;DNMT1 interf=-4
O=C1NC(=O)N(c2ccc3c(c2)OCO3)C(=O)/C1=C\c1ccc(-c2ccccc2C(=O)O)o1	4	56*	12	24	90*	52*	-11	3	DNMT1 confirm=8;DNMT1 interf=-1
CCC1(c2ccc(C)cc2)C(=O)NC(=S)NC1=O	-1	nt	-1	1	0	nt	nt	nt
COC(=O)C1=C(c2cccc(C#N)c2)C[C@@H]2CC[C@H]1N2C(=O)N1CCCCC1	0	-2	-2	2	0	nt	nt	nt
O=C(Nc1ccc(C(=O)O)cc1)Oc1ccc(N(CCCl)CCCl)cc1	0	nt	0	8	-2	nt	nt	nt
COC(=O)C(O)(c1c(C)[nH]n(-c2ccccc2)c1=O)C(F)(F)F (stereo unspecified)	-2	-14	-1	-1	-19	nt	nt	nt
CN1CCN(C(=O)COc2ccc(N(C)S(=O)(=O)c3ccc(F)cc3)cc2)CC1	0	68*	-3	-1	-1	-10	-11	nt
CN1CCN(C(=O)COc2ccc(S(=O)(=O)N(C)Cc3ccccc3)cc2)CC1	-1	-5	0	-3	55*	nt	nt	nt	DNMT1 confirm=4;DNMT1 interf=9
Cc1cc(/C=C2/C(=O)NC(=O)N(c3ccc(Br)cc3)C2=O)c(C)n1C	1	-5	-1	-8	-4	nt	nt	nt
CCCC[N+]12CCC(CC1)C(=C(c1ccccc1)c1ccccc1)C2	0	98*	1	2	2	86*	-7	0
CC(=O)NCC1=C(c2cccc3ccccc23)C[C@@H]2CC[C@H]1N2Cc1ccco1	0	nt	0	-1	1	nt	nt	nt
COc1ccc(CN2C(=O)NC(=O)/C(=C\c3ccco3)C2=O)cc1	29	82*	11	22	86*	58*	-22	5.5*	Beacon interf DR=>99;DNMT1 confirm=28;DNMT1 interf=-5
C[N+](C)(C)c1ccccc1	-1	52*	-3	0	-1	17	-11	nt
SMILES	LMPTP block	Scp1 inh	STEP block	SUMO1-SIM PPI	DNMT1 inh	Scp1 confirm	MG interference	Scp-1 Tm shift	others
O=[N+]([O-])/C=C/c1c(Cl)cccc1Cl	1	5	4	1	8	nt	nt	nt
CCOc1cccc(N2C(=O)/C(=C/c3ccco3)C(=O)NC2=S)c1	34	74*	56*	56*	98*	70*	-11	6.4*	Beacon interf DR=>99;DNMT1 confirm=80*;DNMT1 interf=0
CC(C)Cc1[nH]c(=O)c(C#N)c2c1CCC2	0	87*	0	0	-1	-7	-10	nt
COc1ccc(C(=O)N/N=C/C23CC[C@@H](O)CC2(O)CC[C@@H]2[C@@H]3CCC3(C)C(C4=CC(=O)OC4)CCC23O)cc1 (stereo partly specified)	-1	56*	1	2	-2	2	-8	nt
CCOc1cc(C=C2C(=O)NC(=S)NC2=O)ccc1O	2	50	-3	-3	-4	7	-16	nt
C[C@]12CCC3C(CC[C@H]4C[C@@H](O)CC[C@]34C)C1C[C@@H](Br)[C@@H]2O (stereo partly specified)	nt	59*	nt	nt	nt	-4	-8	nt
COc1ccc(N2C(=O)NC(=O)/C(=C\c3ccc([N+](=O)[O-])s3)C2=O)cc1	6	3	6	21	16	nt	nt	nt
C[Se]C[C@@H](N)C(=O)O	0	68*	-1	0	7	31*	-11	-23
CCN(CC)P(c1n(C)cc[n+]1C)N(CC)CC	0	99*	4	-1	3	83*	-11	-26
COc1ccc2c3c1OC1C(O)C=CC4C(C2)[N+](C)(C)CCC341 (stereo unspecified)	-1	89*	-2	-1	-1	78*	-13	-20
COc1ccccc1/C=C1\C(=O)NC(=S)N(c2ccccc2)C1=O	-2	15	0	9	-2	nt	nt	nt
COc1ccc(/C=C/C=C2C(=O)NC(=S)NC2=O)cc1	0	50*	2	15	10	14	-8	nt
